What was measured:
[1] = Half life in human liver microsomes; assay type: ADME, microsome
[2] = Clearance in mouse at 1.15 mg/kg, iv by LC-MS/MS analysis; assay type: ADME, organism-based; conditions: in vivo
[3] = Volume of distribution at steady state in mouse at 1.15 mg/kg, iv by LC-MS/MS analysis; assay type: ADME, organism-based; conditions: in vivo, read-out: Vdss
[4] = Half life in mouse at 14.6 mg/kg, po by LC-MS/MS analysis; assay type: ADME, organism-based; conditions: in vivo
[5] = Cmax in mouse at 14.6 mg/kg, po by LC-MS/MS analysis; assay type: ADME, organism-based; design: dose 14.6 mg/kg, route oral; conditions: in vivo
[6] = Clearance in rat at 2 mg/kg, iv by LC-MS/MS analysis; assay type: ADME, organism-based; conditions: in vivo
[7] = Half life in rat at 10 mg/kg, po by LC-MS/MS analysis; assay type: ADME, organism-based; conditions: in vivo
[8] = AUClast in rat at 10 mg/kg, po by LC-MS/MS analysis; assay type: ADME, organism-based; design: dose 10 mg/kg, time 0 - last, route oral; conditions: in vivo
[9] = Clearance in dog at 1 mg/kg, iv by LC-MS/MS analysis; assay type: ADME, organism-based, Canis lupus familiaris; conditions: in vivo
[10] = target: T1, Free fatty acid receptor 4 (Mus musculus, UniProt Q7TMA4); assay: Agonist activity at recombinant mouse GPR120 expressed in HEK293 cells; assay type: functional, cell-based
T1 sequence (Q7TMA4 whole entry): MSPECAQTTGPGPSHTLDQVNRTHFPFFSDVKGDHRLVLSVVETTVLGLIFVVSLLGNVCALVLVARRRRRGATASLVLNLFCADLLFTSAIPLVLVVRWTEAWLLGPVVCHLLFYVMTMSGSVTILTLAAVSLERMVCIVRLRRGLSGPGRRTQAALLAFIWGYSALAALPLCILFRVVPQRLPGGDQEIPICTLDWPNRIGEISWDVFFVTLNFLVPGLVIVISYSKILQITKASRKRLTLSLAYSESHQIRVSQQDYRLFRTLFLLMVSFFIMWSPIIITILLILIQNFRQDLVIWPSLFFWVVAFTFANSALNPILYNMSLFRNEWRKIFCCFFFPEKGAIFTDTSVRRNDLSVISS

[11] = target: T2, Free fatty acid receptor 4 (Homo sapiens, UniProt Q5NUL3); assay: Agonist activity at GPR120 in human HT-29 cells assessed as intracellular calcium flux; assay type: functional, cell-based
T2 sequence (Q5NUL3 whole entry): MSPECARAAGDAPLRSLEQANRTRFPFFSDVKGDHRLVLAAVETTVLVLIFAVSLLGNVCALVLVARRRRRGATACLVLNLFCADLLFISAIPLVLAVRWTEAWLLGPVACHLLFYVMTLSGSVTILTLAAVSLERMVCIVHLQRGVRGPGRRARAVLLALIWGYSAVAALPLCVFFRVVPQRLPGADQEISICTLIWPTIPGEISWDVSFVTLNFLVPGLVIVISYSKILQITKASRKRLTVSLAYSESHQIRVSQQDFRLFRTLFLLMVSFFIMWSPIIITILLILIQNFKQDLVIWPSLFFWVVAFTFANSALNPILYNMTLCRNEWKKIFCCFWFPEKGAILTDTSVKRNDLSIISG
Method in brief: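 Calcium-flux EC50 measured in HT-29 cells, a low-expressing line with endogenous GPR120.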

Homo sapiens = species on record: Homo sapiens; assay: Selectivity ratio of EC50 for human GPR40 to EC50 for recombinant human GPR120 expressed in HEK293 cells; assay type: cell-based
[12] = target: Free fatty acid receptor 1 (Mus musculus, UniProt Q76JU9); assay: Agonist activity at mouse GPR40; assay type: functional
Mus musculus [13] = species on record: Mus musculus; assay: Selectivity ratio of EC50 for mouse GPR40 to EC50 for recombinant mouse GPR120 expressed in HEK293 cells; assay type: cell-based
Cavia porcellus [14] = assay: Cardiotoxicity in guinea pig assessed as effect on QT interval at 22.4 mg/kg; assay type: toxicity, organism-based; conditions: in vivo
Cavia porcellus [15] = assay: Cardiotoxicity in guinea pig assessed as effect on QTcB interval at 22.4 mg/kg; assay type: toxicity, organism-based; conditions: in vivo
Cavia porcellus [16] = assay: Cardiotoxicity in guinea pig assessed as effect on body temperature at 22.4 mg/kg; assay type: toxicity, organism-based; conditions: in vivo
Mus musculus [17] = assay: Antidiabetic activity in diet-induced obese C57Bl/6 mouse model assessed as change in plasma glucose AUC at 1 mg/kg, po administered 30 mins prior to glucose challenge measured up to 90 mins post dose by OGTT; assay type: functional
Method in brief: (§1)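 Diet-induced obese mice dosed orally at 0.1–3.0 mg/kg 30 min before an oral glucose load (time 0). Glucose followed from 30 min pre-glucose to 90 min post-glucose. Saxagliptin 1 mg/kg was the positive control.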

Mus musculus [18] = assay: Antidiabetic activity in diet-induced obese C57Bl/6 mouse model assessed as change in plasma glucose AUC at 3 mg/kg, po administered 30 mins prior to glucose challenge measured up to 90 mins post dose by OGTT; assay type: functional; method in brief: as §1
Mus musculus [19] = assay: Antidiabetic activity in diet-induced obese C57Bl/6 mouse model assessed as plasma glucose AUC at 10 mg/kg administered 30 mins prior to glucose challenge measured up to 90 mins post dose by ipGTT (reference value: 10113 mg/dL.min); assay type: functional, organism-based; design: time < 1.5 hr, dose 10 mg/kg
Method in brief: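 Intraperitoneal glucose tolerance test with 10 mg/kg dosing, run in GPR120 knockout mice and in wild-type mice.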

Mus musculus [20] = assay: Glucose lowering effect in GPR120 knock out mouse assessed as plasma glucose AUC at 10 mg/kg administered 30 mins prior to glucose challenge measured up to 90 mins post dose by ipGTT (reference value: 7319 mg/dL.min); assay type: functional, organism-based; design: time < 1.5 hr, dose 10 mg/kg
Method in brief: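 Intraperitoneal glucose tolerance test in GPR120 knockout mice at 10 mg/kg. Wild-type mice were run in parallel, and glucose lowering was compared with vehicle-treated animals.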

Mus musculus [21] = assay: Antiobesity activity in diet-induced obesity C57Bl6/J mouse model assessed as final glucose level in plasma at 10 mg/kg qd for 15 days measured on day 15 post 6 hrs fasting (reference value: 184 +/- 30 mg/dL); assay type: functional
Mus musculus [22] = assay: Antiobesity activity in diet-induced obesity C57Bl6/J mouse model assessed as final glucose level in plasma at 30 mg/kg qd for 15 days measured on day 15 post 6 hrs fasting (reference value: 184 +/- 30 mg/dL); assay type: functional
Mus musculus [23] = assay: Antiobesity activity in diet-induced obesity C57Bl6/J mouse model assessed as change in plasma glucose level at 10 mg/kg bid for 15 days measured on day 15 post 6 hrs fasting; assay type: functional
Mus musculus [24] = assay: Antiobesity activity in diet-induced obesity C57Bl6/J mouse model assessed as basal insulin level in plasma at 30 mg/kg qd for 15 days measured on day 15 post 6 hrs fasting (reference value: 16959 +/- 4943 pg/ml); assay type: functional
Mus musculus [25] = assay: Antiobesity activity in diet-induced obesity C57Bl6/J mouse model assessed as final insulin level in plasma at 10 mg/kg qd for 15 days measured on day 15 post 6 hrs fasting (reference value: 7304 +/- 2967 pg/ml); assay type: functional
Mus musculus [26] = assay: Antiobesity activity in diet-induced obesity C57Bl6/J mouse model assessed as change in plasma insulin level at 10 mg/kg qd for 15 days measured on day 15 post 6 hrs fasting; assay type: functional
Mus musculus [27] = assay: Antiobesity activity in diet-induced obesity C57Bl6/J mouse model assessed as change in plasma insulin level at 30 mg/kg qd for 15 days measured on day 15 post 6 hrs fasting; assay type: functional
Mus musculus [28] = assay: Antidiabetic activity in diet-induced obese C57Bl/6 mouse model assessed as plasma concentration required to show reduction in glucose level at 3 mg/kg administered 30 mins prior to glucose challenge measured up to 90 mins post dose by OGTT; assay type: functional

Free fatty acid receptor 1, sequence (Q76JU9 whole entry): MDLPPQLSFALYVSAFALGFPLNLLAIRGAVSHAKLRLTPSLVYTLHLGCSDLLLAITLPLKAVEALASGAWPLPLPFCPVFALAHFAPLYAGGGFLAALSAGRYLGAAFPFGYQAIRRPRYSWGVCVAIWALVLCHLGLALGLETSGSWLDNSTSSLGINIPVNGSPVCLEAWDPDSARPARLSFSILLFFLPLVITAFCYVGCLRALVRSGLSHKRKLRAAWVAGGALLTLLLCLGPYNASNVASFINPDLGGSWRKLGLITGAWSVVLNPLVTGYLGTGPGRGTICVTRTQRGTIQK

half-life [1]: 0.85 h
clearance [2]: 4.9 mL/min/kg
Vd [3]: 1.14 L/kg
half-life [4]: 3.45 h
Cmax [5]: 18700 ng/mL
clearance [6]: 3.2 mL/min/kg
half-life [7]: 2.87 h
AUC(0-t) [8]: 60900 ng·h/mL
clearance [9]: 2.45 mL/min/kg
EC50 [10]: 0.193 µM
EC50 [11]: 0.137 µM
EC50 [12]: 3.52 µM
Compound: O=C(O)CCc1cc(F)c(OCc2c(C(F)(F)F)ccn2-c2ccc(Cl)cc2)c(F)c1
Ratio EC50 (Homo sapiens): 42
Ratio EC50 (Mus musculus [13]): 18
Activity (Cavia porcellus [14]): Non-Toxic
Activity (Cavia porcellus [15]): Non-Toxic
Activity (Cavia porcellus [16]): Non-Toxic
Activity (Mus musculus [17]): -54%
Activity (Mus musculus [18]): -83%
AUC (Mus musculus [19]): 4920 mg/dL·min
AUC (Mus musculus [20]): 7430 mg/dL·min
Activity (Mus musculus [21]): 163 mg/dL
Activity (Mus musculus [22]): 151 mg/dL
Activity (Mus musculus [23]): -16.4 mg/dL
Activity (Mus musculus [24]): 17067 pg/mL
Activity (Mus musculus [25]): 7756 pg/mL
Activity (Mus musculus [26]): 457 pg/mL
Activity (Mus musculus [27]): -3450 pg/mL
EC (Mus musculus [28]): 32 nM
